Data published in ChEMBL document CHEMBL1146838, “4-Hydroxy-3-methyl-6-phenylbenzofuran-2-carboxylic acid ethyl ester derivatives as potent anti-tumor agents” (Bioorg Med Chem Lett, 2004).
In brackets after ≈: the same amount, converted by molar mass.

Tested on: WI-38 VA13
Assay: Cytotoxicity against VA13 cell line; Expressed as effective concentration
Format: functional, cell-based
Conditions: Homo sapiens
Outline: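 Human tumorigenic VA13 cells grown in MEM-E with penicillin/streptomycin and 10% fetal calf serum, seeded at 1.5–3.0×10³ cells/well, cultured 2–3 days. Compounds in DMSO (final <0.5%) added for 24 h, then washed out and cells cultured a further 3 days in fresh medium. XTT with phenazine methosulfate added for 2.5 h, OD450 read. Viability computed relative to untreated and cell-free blanks; EC50 taken from dose–response curve.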

Compared with `COc1ccc(OC)c(C(=O)c2oc3cc(-c4ccccc4)cc(O)c3c2C)c1`, `COc1ccc(C(=O)c2oc3cc(-c4ccccc4)cc(O)c3c2C)c(OC)c1` is 2.2-fold lower in EC50: 0.09 µg/mL (≈ 0.232 µM) for the first, 0.04 µg/mL (≈ 0.103 µM) for the second.

First: COc1ccc(C(=O)c2oc3cc(-c4ccccc4)cc(O)c3c2C)cc1
Second: CCc1ccc(C(=O)c2oc3cc(-c4ccccc4)cc(O)c3c2C)cc1
The EC50 of the first is lower: 0.28 µg/mL (≈ 0.781 µM) for the first, > 4 µg/mL for the second.

Compared with `CCOC(=O)c1oc2cc(-c3ccccc3)cc(O)c2c1C`, `CCC(=O)c1oc2cc(-c3ccccc3)cc(O)c2c1C` is 6.8-fold higher in EC50: 0.04 µg/mL (≈ 0.135 µM) for the first, 0.27 µg/mL (≈ 0.963 µM) for the second.

First: Cc1c(C(=O)C(C)(C)C)oc2cc(-c3ccccc3)cc(O)c12
Second: CC(=O)c1oc2cc(-c3ccccc3)cc(O)c2c1C
The EC50 of the first is 5.1-fold higher: 0.41 µg/mL (≈ 1.33 µM) for the first, 0.08 µg/mL (≈ 0.3 µM) for the second.

Going from `Cc1c(C(=O)c2ccccc2)oc2cc(-c3ccccc3)cc(O)c12` to `Cc1c(C(=O)Cc2ccccc2)oc2cc(-c3ccccc3)cc(O)c12`, the EC50 rises from 0.6 µg/mL (≈ 1.83 µM) to > 4 µg/mL.

First: Cc1c(C(=O)c2nccs2)oc2cc(-c3ccccc3)cc(O)c12
Second: Cc1c(C(=O)c2cccs2)oc2cc(-c3ccccc3)cc(O)c12
The EC50 of the first is 5-fold lower: 0.4 µg/mL (≈ 1.19 µM) for the first, 2 µg/mL (≈ 5.98 µM) for the second.

`COCc1ccccc1C(=O)c1oc2cc(-c3ccccc3)cc(O)c2c1C` and `COc1ccccc1C(=O)c1oc2cc(-c3ccccc3)cc(O)c2c1C` are within 1.5-fold of each other in EC50: 0.1 µg/mL (≈ 0.269 µM) for the first, 0.09 µg/mL (≈ 0.251 µM) for the second.

`COc1ccc(CCOC(=O)c2oc3cc(-c4ccccc4)cc(O)c3c2C)cc1` and `COc1ccc(CCOC(=O)c2oc3cc(-c4ccccc4)cc(O)c3c2C)cc1OC` are within 1.5-fold of each other in EC50: 0.02 µg/mL (≈ 0.0497 µM) for the first, 0.021 µg/mL (≈ 0.0486 µM) for the second.

Compared with `COc1ccc(C(=O)c2oc3cc(-c4ccccc4)cc(O)c3c2C)c(C(F)(F)F)c1`, `COc1cc(C(F)(F)F)ccc1C(=O)c1oc2cc(-c3ccccc3)cc(O)c2c1C` is 1.5-fold lower in EC50: 0.4 µg/mL (≈ 0.938 µM) for the first, 0.26 µg/mL (≈ 0.61 µM) for the second.

Going from `Cc1c(C(=O)c2ccc(Oc3ccccc3)cc2)oc2cc(-c3ccccc3)cc(O)c12` to `Cc1c(C(=O)c2ccccc2-c2ccccc2)oc2cc(-c3ccccc3)cc(O)c12`, the EC50 falls from > 4 µg/mL to 0.1 µg/mL (≈ 0.247 µM).

Going from `CCCC(=O)c1oc2cc(-c3ccccc3)cc(O)c2c1C` to `CCCCC(=O)c1oc2cc(-c3ccccc3)cc(O)c2c1C`, the EC50 rises from 0.59 µg/mL (≈ 2 µM) to 2 µg/mL (≈ 6.49 µM) (3.4-fold).

Going from `Cc1c(C(=O)c2cccc(OC(C)C)c2)oc2cc(-c3ccccc3)cc(O)c12` to `Cc1c(C(=O)c2cccc(CN(C)C)c2)oc2cc(-c3ccccc3)cc(O)c12`, the EC50 falls from 0.35 µg/mL (≈ 0.906 µM) to 0.09 µg/mL (≈ 0.233 µM) (3.9-fold).

Going from `Cc1c(C(=O)c2cccc(C(F)(F)F)c2)oc2cc(-c3ccccc3)cc(O)c12` to `Cc1c(C(=O)c2ccc(F)c(F)c2)oc2cc(-c3ccccc3)cc(O)c12`, the EC50 falls from > 4 µg/mL to 0.4 µg/mL (≈ 1.1 µM).

First: COc1ccc(C(=O)c2oc3cc(-c4ccccc4)cc(O)c3c2C)cc1OC
Second: Cc1c(C(=O)c2ccc(N(C)C)cc2)oc2cc(-c3ccccc3)cc(O)c12
The EC50 of the first is lower: 0.45 µg/mL (≈ 1.16 µM) for the first, > 4 µg/mL for the second.

First: Cc1c(C(=O)C2CCCCC2)oc2cc(-c3ccccc3)cc(O)c12
Second: Cc1c(C(=O)O)oc2cc(-c3ccccc3)cc(O)c12
The EC50 of the first is lower: 0.45 µg/mL (≈ 1.35 µM) for the first, > 4 µg/mL for the second.

`Cc1ncsc1CCOC(=O)c1oc2cc(-c3ccccc3)cc(O)c2c1C` and `Cc1c(C(=O)OC(C)C)oc2cc(-c3ccccc3)cc(O)c12` are within 1.5-fold of each other in EC50: 0.055 µg/mL (≈ 0.14 µM) for the first, 0.06 µg/mL (≈ 0.193 µM) for the second.

Going from `Cc1c(C(=O)c2ccc(CN(C)C)cc2)oc2cc(-c3ccccc3)cc(O)c12` to `Cc1c(C(=O)c2cncnc2)oc2cc(-c3ccccc3)cc(O)c12`, the EC50 falls from > 4 µg/mL to 0.7 µg/mL (≈ 2.12 µM).

Compared with `Cc1c(C(=O)c2cnc3ccccc3c2)oc2cc(-c3ccccc3)cc(O)c12`, `Cc1c(C(=O)c2ccccn2)oc2cc(-c3ccccc3)cc(O)c12` is lower in EC50: > 4 µg/mL for the first, 0.6 µg/mL (≈ 1.82 µM) for the second.

Compared with `Cc1c(C(=O)CCc2ccccc2)oc2cc(-c3ccccc3)cc(O)c12`, `Cc1c(C(=O)NCCc2ccccn2)oc2cc(-c3ccccc3)cc(O)c12` is lower in EC50: > 4 µg/mL for the first, 1.5 µg/mL (≈ 4.03 µM) for the second.

`Cc1c(C(=O)C(C)C)oc2cc(-c3ccccc3)cc(O)c12` showed an EC50 of 0.41 µg/mL (≈ 1.39 µM).
